Assay results as given in ChEMBL document CHEMBL3351692, “Discovery and optimization of 1,3,5-trisubstituted pyrazolines as potent and highly selective allosteric inhibitors of protein kinase C-ζ” (J Med Chem, 2014).
Calls of active or inactive are those of the source. No cut-off for these calls is given here.

Columns and labels:
[1] = target: Protein kinase C epsilon type (Homo sapiens) (UniProt Q02156); test: Inhibition of human PKCepsilon at 10 uM relative to control
[2] = target: Protein kinase C beta type (Homo sapiens) (UniProt P05771); test: Inhibition of human PKCbeta1 at 10 uM relative to control
Chain of Protein kinase C beta type (Homo sapiens) (P05771 2-671 limits assumed): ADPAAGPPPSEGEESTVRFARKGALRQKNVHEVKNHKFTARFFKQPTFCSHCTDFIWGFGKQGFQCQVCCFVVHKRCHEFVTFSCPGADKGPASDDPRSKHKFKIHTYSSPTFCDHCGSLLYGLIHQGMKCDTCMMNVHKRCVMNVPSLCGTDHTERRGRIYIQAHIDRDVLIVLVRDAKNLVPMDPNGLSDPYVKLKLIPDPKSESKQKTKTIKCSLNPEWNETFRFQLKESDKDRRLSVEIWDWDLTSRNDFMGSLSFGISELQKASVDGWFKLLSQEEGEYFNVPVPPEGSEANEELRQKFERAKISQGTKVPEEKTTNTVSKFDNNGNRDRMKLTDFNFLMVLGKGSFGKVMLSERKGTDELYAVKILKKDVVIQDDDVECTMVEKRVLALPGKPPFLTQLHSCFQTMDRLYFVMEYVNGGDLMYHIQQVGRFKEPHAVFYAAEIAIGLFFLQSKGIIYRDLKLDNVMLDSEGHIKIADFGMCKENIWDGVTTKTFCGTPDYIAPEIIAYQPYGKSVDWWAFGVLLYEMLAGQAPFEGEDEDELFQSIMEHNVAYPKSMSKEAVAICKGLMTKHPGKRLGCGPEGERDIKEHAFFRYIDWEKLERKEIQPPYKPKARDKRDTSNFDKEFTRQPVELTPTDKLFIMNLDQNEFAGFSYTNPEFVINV

[3] = target: Protein kinase C delta type (Homo sapiens) (UniProt Q05655); test: Inhibition of human PKCdelta at 10 uM relative to control
[4] = target: Protein kinase C theta type (Homo sapiens) (UniProt Q04759); test: Inhibition of human PKCtheta at 10 uM relative to control
[5] = target: T1, Nitric oxide synthase, inducible (Mus musculus) (UniProt P29477); test: Inhibition of iNOS induction in mouse RAW264.7 cells assessed as NO production at 7.5 uM; format: cell-based
T1 sequence (whole entry): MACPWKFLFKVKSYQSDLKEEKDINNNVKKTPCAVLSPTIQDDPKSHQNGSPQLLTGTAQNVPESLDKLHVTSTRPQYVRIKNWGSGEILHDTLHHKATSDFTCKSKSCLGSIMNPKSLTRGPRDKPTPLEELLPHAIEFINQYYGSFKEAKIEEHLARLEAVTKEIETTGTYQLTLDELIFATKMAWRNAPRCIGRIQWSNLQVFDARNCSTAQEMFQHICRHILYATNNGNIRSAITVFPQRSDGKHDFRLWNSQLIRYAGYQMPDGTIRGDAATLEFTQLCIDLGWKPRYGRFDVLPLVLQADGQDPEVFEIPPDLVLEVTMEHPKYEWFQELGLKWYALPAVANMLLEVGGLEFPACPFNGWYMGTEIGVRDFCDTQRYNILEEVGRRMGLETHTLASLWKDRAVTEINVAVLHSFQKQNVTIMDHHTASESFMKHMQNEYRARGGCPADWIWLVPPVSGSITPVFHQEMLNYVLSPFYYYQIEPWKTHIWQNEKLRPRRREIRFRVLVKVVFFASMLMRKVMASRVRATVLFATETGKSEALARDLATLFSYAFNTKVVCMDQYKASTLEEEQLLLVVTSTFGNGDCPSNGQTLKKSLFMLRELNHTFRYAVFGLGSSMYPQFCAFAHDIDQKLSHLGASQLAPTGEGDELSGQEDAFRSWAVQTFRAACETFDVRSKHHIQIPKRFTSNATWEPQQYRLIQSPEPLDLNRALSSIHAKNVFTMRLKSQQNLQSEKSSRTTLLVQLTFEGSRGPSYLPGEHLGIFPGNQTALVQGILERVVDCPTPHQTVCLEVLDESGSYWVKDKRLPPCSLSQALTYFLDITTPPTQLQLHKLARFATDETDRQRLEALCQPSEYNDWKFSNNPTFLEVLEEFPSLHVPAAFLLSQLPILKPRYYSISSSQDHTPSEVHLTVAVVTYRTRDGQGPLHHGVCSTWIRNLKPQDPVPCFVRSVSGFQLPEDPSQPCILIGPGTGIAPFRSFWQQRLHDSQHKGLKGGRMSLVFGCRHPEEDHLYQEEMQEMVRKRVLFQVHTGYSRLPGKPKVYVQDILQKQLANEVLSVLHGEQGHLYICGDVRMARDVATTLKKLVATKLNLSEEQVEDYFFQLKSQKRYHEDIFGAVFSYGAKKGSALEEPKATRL
Outline: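 RAW 264.7 cells seeded at 8 × 10⁴ per well in DMEM/10% FBS and grown 2 days. Then exposed to LPS with compound or DMSO for 20 h. Supernatant nitrite measured by Griess reaction (sulfanilamide/NED) at 550 nm minus 620 nm background, quantified against a sodium nitrite standard curve. At least four experiments in triplicate.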

U-937 = test: Inhibition of Thr410 phosphorylation in serum-starved human U937 cells at 5 to 10 uM by immunoblotting analysis
[6] = target: Protein kinase C eta type (Homo sapiens) (UniProt P24723); test: Inhibition of human PKCeta at 10 uM relative to control
Chain of Protein kinase C eta type (Homo sapiens) (P24723 whole entry): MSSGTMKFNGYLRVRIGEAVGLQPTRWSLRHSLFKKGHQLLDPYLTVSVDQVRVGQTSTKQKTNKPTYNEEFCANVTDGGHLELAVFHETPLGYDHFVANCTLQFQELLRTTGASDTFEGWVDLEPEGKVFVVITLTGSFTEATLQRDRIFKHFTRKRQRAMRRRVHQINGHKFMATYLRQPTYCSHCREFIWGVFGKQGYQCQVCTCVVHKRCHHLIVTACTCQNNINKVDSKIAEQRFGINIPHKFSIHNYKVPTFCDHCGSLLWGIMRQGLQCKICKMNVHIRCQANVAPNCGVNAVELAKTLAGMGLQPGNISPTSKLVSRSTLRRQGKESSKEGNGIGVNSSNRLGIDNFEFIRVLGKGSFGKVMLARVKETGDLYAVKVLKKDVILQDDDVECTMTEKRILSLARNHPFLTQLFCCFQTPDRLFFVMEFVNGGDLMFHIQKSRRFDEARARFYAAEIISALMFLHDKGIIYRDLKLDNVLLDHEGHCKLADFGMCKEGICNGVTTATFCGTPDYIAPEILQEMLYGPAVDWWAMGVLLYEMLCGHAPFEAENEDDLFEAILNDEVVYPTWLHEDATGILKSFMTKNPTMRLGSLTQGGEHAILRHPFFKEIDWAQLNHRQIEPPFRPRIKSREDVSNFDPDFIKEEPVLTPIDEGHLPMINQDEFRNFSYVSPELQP

[7] = target: Protein kinase C gamma type (Homo sapiens) (UniProt P05129); test: Inhibition of human PKCgamma at 10 uM relative to control
[8] = target: T2, Protein kinase C zeta type (Homo sapiens, UniProt Q05513); test: Inhibition of PKCzeta in human U937 cells assessed as inhibition of TNFalpha-induced NF-kappaB activation by reporter gene assay; format: cell-based, U-937
T2 sequence (Q05513 whole entry): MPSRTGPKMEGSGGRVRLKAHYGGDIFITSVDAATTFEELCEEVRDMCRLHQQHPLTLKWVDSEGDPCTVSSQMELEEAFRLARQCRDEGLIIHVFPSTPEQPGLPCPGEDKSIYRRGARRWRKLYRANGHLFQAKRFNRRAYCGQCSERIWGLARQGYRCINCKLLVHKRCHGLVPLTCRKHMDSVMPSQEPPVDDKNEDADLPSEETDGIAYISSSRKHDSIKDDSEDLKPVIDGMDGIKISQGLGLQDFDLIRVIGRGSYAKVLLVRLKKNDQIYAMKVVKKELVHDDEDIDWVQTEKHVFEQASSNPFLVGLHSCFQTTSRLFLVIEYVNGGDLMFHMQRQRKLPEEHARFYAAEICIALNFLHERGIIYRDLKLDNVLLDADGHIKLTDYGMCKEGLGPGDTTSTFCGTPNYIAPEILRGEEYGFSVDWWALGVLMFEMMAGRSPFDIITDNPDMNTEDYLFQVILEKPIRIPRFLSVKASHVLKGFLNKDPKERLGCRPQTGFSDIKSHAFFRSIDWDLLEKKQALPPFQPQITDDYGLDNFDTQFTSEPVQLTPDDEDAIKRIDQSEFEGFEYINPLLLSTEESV

[9] = target: T3, Protein kinase C zeta type (Homo sapiens) (UniProt Q05513); test: Inhibition of PKCzeta in serum-starved human U937 cells assessed as inhibition of TNFalpha-stimulated activation loop phosphorylation at 2.5 to 5 uM by immunoblotting analysis; format: cell-based; conditions: U-937
T3 sequence (whole entry): T2 sequence (Q05513 whole entry)
Outline: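 U937 cells in RPMI/10% FBS, serum-starved 24 h, treated with compound or DMSO for 1 h, then TNFα 50 ng/mL for 30 min. Whole-cell lysates separated by SDS–PAGE (10% gel) and immunoblotted for phospho-PKCζ/λ (Thr410/403), with β-actin as loading control. Near-infrared detection. Two separate experiments.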

[10] = target: Ribosomal protein S6 kinase alpha-1 (Homo sapiens) (UniProt Q15418); test: Inhibition of human RSK1 at 10 uM relative to control
[11] = target: Protein kinase C alpha type (Homo sapiens) (UniProt P17252); test: Inhibition of human PKCalpha at 10 uM relative to control
[12] = target: T3, Protein kinase C zeta type (Homo sapiens); test: Inhibition of PKCzeta (unknown origin) expressed in HEK293 cells assessed as reduction in specific activity for 6 hrs after 30 mins IGF-I stimulation by in serum free medium; format: cell-based
Outline: (§1)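 HEK293 cells transfected at 80% confluency with GST-PKCζ wild-type or V297L mutant plasmids. Next day switched to DMEM with 0.1% FCS and compound or DMSO for 6 h, then IGF-I 50 ng/mL final for 30 min at 37 °C. Lysed; GST-PKCζ pulled down on glutathione beads and eluted. 50 ng per reaction assayed for kinase activity with myelin basic protein as substrate. Triplicate treatments, two independent experiments.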

[13] = target: 3-phosphoinositide-dependent protein kinase 1 (Homo sapiens) (UniProt O15530); test: Inhibition of human PDK1 at 10 uM relative to control
[14] = target: Serine/threonine-protein kinase Sgk1 (Homo sapiens) (UniProt O00141); test: Inhibition of human SGK1 at 10 uM relative to control
RAW264.7 = test: Cytotoxicity against mouse RAW264.7 cells assessed as living cells at 7.5 uM by MTT assay; format: cell-based; conditions: raw264.7, 7.5 µM
Outline: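 RAW 264.7 macrophages: MTT viability assay run in parallel with each nitrite (Griess) experiment, same cell line and same compound treatment conditions.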

[15] = target: Ribosomal protein S6 kinase alpha-5 (Homo sapiens) (UniProt O75582); test: Inhibition of human MSK1 at 10 uM relative to control
Chain of Ribosomal protein S6 kinase alpha-5 (Homo sapiens) (O75582 whole entry, looked up): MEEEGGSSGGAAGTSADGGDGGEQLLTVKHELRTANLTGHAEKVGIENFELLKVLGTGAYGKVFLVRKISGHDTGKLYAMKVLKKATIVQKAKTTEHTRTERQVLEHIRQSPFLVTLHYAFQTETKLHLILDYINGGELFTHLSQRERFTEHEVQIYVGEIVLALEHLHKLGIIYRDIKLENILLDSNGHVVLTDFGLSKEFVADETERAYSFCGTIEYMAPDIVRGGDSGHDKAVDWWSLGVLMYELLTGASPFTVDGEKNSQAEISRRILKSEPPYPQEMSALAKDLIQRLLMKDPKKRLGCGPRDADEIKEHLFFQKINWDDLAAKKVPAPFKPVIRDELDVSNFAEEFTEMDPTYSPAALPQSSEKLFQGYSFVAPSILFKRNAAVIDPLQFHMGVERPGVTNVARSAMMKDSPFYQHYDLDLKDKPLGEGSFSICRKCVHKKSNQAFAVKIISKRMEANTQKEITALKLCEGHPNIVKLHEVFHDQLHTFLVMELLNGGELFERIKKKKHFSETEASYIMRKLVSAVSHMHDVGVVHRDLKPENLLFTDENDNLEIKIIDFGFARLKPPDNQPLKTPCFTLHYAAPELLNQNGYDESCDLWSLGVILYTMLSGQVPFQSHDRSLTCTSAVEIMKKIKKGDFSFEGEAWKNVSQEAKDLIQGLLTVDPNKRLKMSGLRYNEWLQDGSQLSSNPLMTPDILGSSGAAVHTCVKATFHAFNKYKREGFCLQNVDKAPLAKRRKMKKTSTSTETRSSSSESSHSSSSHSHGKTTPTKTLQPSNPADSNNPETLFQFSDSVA

[16] = target: T2, Protein kinase C zeta type; test: Inhibition of human PKCzeta assessed as phosphorylation reaction after 4 mins incubation by cell-free assay
[17] = target: cAMP-dependent protein kinase catalytic subunit alpha (Homo sapiens) (UniProt P17612); test: Inhibition of human PKA at 10 uM relative to control
[18] = target: Ribosomal protein S6 kinase beta-1 (Homo sapiens) (UniProt P23443); test: Inhibition of human p70S6K at 10 uM relative to control
Chain of Ribosomal protein S6 kinase beta-1 (Homo sapiens) (P23443 whole entry, looked up): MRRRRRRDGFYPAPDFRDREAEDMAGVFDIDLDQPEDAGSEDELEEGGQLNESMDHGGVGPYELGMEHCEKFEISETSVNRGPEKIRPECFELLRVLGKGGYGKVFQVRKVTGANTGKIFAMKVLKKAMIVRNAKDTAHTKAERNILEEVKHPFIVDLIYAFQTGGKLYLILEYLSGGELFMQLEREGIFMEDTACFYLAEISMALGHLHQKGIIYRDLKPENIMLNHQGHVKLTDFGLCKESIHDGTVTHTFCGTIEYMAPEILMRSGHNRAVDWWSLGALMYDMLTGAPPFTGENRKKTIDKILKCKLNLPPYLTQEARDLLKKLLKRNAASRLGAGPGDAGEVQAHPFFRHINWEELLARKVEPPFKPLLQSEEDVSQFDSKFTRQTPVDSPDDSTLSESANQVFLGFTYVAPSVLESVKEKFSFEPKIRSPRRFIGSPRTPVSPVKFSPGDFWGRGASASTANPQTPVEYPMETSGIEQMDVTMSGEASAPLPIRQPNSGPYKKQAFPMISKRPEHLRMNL

[19] = target: T3, Protein kinase C zeta type (Homo sapiens); test: Inhibition of PKCzeta (unknown origin) expressed in HEK293 cells assessed as reduction in specific activity at 2 to 5 uM for 6 hrs after 30 mins IGF-I stimulation by in serum free medium; format: cell-based; outline: as §1
[20] = target: Protein kinase C beta type (Homo sapiens) (UniProt P05771); test: Inhibition of human PKCbeta2 at 10 uM relative to control
[21] = target: T4, Protein kinase C iota type (Homo sapiens) (UniProt P41743); test: Inhibition of PKCiota (unknown origin) at 20 uM
T4 sequence (whole entry): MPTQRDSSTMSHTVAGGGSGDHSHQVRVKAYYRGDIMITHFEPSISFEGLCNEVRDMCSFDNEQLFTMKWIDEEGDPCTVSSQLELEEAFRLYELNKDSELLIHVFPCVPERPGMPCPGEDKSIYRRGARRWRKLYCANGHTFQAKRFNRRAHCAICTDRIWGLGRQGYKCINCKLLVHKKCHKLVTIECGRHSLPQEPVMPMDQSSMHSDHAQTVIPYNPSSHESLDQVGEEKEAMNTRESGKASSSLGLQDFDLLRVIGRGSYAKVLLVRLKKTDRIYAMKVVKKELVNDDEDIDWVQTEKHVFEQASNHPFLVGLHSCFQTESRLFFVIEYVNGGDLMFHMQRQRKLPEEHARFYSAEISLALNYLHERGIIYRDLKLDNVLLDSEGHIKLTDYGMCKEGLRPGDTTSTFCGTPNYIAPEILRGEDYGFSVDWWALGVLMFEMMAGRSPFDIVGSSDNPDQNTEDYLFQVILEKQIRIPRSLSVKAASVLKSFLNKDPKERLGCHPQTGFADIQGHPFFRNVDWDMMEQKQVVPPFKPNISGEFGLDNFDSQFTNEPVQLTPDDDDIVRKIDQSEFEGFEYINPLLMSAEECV
Outline: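 Cell-free radiometric kinase assay with purified recombinant PKCι under conditions similar to the PKCζ assay. Reaction mixtures preincubated 4 min at 37 °C, then phosphorylation started with γ32P-ATP/Mg2+. Mean of at least two experiments.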

Homo sapiens = species on record: Homo sapiens; test: Ratio of IC50 for PKCzeta val297leu mutant (unknown origin) to IC50 for wild type PKCzeta (unknown origin)
Outline: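 Cell-free radiometric assay with purified recombinant full-length PKCζ wild type or PIF-pocket V297L mutant. Enzyme present at 0.2 μM. 4 min preincubation at 37 °C, reaction started with γ32P-ATP/Mg2+. IC50 values are means of at least two experiments.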

[22] = target: Protein kinase C zeta type (Homo sapiens, UniProt Q05513, V297L); test: Inhibition of PKCzeta val297leu mutant (unknown origin) assessed as phosphorylation reaction after 4 mins incubation by cell-free assay
Chain of Protein kinase C zeta type (Homo sapiens, UniProt Q05513, V297L) (Q05513 whole entry V297L): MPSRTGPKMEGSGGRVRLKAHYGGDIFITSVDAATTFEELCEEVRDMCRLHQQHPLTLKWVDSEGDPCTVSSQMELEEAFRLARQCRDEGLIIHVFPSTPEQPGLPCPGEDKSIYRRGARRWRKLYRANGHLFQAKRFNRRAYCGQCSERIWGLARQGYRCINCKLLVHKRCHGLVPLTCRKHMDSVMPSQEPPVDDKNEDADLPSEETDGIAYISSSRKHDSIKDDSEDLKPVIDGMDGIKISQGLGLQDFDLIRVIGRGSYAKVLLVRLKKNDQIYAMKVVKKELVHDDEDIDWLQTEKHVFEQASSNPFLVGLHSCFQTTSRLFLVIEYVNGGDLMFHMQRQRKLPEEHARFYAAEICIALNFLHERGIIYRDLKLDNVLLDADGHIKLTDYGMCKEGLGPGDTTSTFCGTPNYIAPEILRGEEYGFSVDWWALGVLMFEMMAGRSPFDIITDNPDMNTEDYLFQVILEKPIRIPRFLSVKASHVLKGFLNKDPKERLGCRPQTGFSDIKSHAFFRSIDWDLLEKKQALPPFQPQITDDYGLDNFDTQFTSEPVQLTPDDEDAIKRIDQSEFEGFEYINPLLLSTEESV

[23] = target: Serine/threonine-protein kinase TBK1 (Homo sapiens) (UniProt Q9UHD2); test: Inhibition of human TBK1 at 10 uM relative to control
Chain of Serine/threonine-protein kinase TBK1 (Homo sapiens) (Q9UHD2 whole entry): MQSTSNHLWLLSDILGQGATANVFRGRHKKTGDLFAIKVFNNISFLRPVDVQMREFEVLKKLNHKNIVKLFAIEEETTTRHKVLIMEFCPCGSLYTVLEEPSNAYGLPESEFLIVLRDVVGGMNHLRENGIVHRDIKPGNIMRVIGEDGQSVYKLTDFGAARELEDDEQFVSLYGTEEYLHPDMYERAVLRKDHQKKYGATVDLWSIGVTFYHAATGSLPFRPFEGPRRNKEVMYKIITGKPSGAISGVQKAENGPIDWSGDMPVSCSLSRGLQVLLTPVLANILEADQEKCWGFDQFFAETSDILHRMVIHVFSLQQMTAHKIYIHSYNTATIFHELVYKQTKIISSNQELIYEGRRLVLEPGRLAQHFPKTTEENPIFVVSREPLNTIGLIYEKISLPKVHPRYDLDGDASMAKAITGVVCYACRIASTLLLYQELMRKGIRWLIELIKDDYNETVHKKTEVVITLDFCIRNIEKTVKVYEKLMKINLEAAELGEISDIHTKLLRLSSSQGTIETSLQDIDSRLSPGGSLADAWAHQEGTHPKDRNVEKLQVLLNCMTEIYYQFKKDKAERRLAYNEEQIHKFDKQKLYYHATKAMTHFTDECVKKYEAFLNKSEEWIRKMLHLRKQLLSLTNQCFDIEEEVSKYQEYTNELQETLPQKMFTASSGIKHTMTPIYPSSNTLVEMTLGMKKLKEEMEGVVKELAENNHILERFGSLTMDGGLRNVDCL

[24] = target: Inhibitor of nuclear factor kappa-B kinase subunit beta (Homo sapiens) (UniProt O14920); test: Inhibition of human IKKbeta at 10 uM relative to control
[25] = target: Mitogen-activated protein kinase kinase kinase 7 (Homo sapiens) (UniProt O43318); test: Inhibition of human TAK1 at 10 uM relative to control
[26] = target: Mitogen-activated protein kinase 14 (Homo sapiens) (UniProt Q16539); test: Inhibition of human p38alpha MAPK at 10 uM relative to control
[27] = target: Receptor-interacting serine/threonine-protein kinase 2 (Homo sapiens) (UniProt O43353); test: Inhibition of human RIPK2 at 10 uM relative to control

Chain of Protein kinase C epsilon type (Homo sapiens) (Q02156 whole entry): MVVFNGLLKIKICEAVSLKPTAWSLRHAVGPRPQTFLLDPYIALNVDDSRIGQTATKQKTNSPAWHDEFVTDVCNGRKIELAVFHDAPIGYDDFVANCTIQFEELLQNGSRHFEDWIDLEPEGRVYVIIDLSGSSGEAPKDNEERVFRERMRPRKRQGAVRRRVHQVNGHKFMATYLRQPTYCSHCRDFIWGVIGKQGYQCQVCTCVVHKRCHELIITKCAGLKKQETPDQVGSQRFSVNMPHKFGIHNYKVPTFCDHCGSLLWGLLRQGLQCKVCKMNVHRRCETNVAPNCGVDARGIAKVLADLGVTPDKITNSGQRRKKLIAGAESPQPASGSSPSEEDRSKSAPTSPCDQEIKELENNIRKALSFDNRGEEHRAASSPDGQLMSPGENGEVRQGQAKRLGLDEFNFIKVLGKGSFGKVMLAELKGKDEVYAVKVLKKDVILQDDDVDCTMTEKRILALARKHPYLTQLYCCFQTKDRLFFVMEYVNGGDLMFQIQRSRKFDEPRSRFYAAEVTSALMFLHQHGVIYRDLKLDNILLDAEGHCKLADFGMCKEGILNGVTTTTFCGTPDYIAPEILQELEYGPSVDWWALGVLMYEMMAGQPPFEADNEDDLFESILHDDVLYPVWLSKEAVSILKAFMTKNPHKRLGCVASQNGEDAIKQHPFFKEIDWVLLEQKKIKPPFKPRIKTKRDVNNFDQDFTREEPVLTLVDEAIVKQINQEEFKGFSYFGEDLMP

| Compound | inhibition [5] [%] | IC50 [8] [nM] | inhibition [9] | IC50 [16] [nM] | inhibition [20] | inhibition [21] [%] | Ratio IC50 (Homo sapiens) | IC50 [22] [nM] | Activity (RAW264.7) | further results |
| --- | --- | --- | --- | --- | --- | --- | --- | --- | --- | --- |
| Oc1ccc(C2CC(c3cccs3)=NN2c2ccc(Br)cc2)cc1 (stereo not drawn) | 65 |  |  | 500 |  | 21.4 | 2 | 1000 | Non-toxic |  |
| CC(C)(C)C1=NN(c2ccc(Cl)cc2)C(c2ccc(O)c(Cl)c2)C1 (stereo not drawn) |  | 2900 |  | 700 |  | 0 | 20.8 | 14800 | Non-toxic |  |
| CC(C)(C)C1=NN(c2ccc(Cl)cc2)C(c2ccc(O)cc2)C1 (stereo not drawn) | 50 |  |  |  | inactive |  |  |  | Non-toxic | inhibition [23]: inactive; inhibition [24]: inactive; inhibition [25]: inactive; inhibition [26]: 10%; inhibition [27]: inactive |

Continued, in another order:

| inhibition [5] [%] | IC50 [8] [nM] | inhibition [9] | IC50 [16] [nM] | inhibition [20] | inhibition [21] [%] | Ratio IC50 (Homo sapiens) | IC50 [22] [nM] | Compound | Activity (RAW264.7) | further results |
| --- | --- | --- | --- | --- | --- | --- | --- | --- | --- | --- |
| 74 | 2500 | Active | 300 |  |  |  |  | CC(C)(C)C1=NN(c2cccc(Cl)c2)C(c2ccc(F)c(O)c2)C1 (stereo not drawn) | Non-toxic | inhibition [1]: inactive; inhibition [2]: inactive; inhibition [3]: inactive; inhibition [4]: inactive; inhibition (U-937): Active; inhibition [6]: inactive; inhibition [7]: 6%; inhibition [10]: 3%; inhibition [11]: 4%; inhibition [12]: Dose-dependent effect; inhibition [13]: 8%; inhibition [14]: 18%; inhibition [15]: inactive; inhibition [17]: inactive; inhibition [18]: inactive |
|  |  | inactive |  | Active |  |  |  | Cn1cc(C2=C(c3cn(CCCSC(=N)N)c4ccccc34)C(=O)NC2=O)c2ccccc21 |  | inhibition [19]: inactive |
|  |  |  | 1500 |  | 13.4 | 2.1 | 3100 | Oc1ccc(C2CC(c3ccccc3O)=NN2c2ccc(Cl)cc2)cc1 (stereo not drawn) | Non-toxic |  |
